{"source": "ChEMBL document CHEMBL1129931", "about": "“Structure-activity studies on 2-methyl-3-(2(S)-pyrrolidinylmethoxy) pyridine (ABT-089): an orally bioavailable 3-pyridyl ether nicotinic acetylcholine receptor ligand with cognition-enhancing properties” (J Med Chem, 1997)", "key": {"[1]": {"test": "Half-life was measured in (in vitro) dog liver slice experiments following intravenous administration to dogs", "format": "ADME, organism-based, Canis lupus familiaris", "details": "in vivo", "outline": "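Beagle dogs were fasted overnight, with water available. They received 500 nmol/kg as a slow iv bolus into the saphenous vein. Jugular blood was sampled over 8 h, and plasma parent drug was measured by reverse-phase HPLC (electrochemical or derivatization/fluorescence detection).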"}, "IMR-32 [2]": {"system": "IMR-32", "test": "Concentration required to elicit ganglionic receptors measured using [86Rb+] flux functional assay in a human neuroblastoma-derived IMR-32 cell line", "format": "cell-based", "outline": "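Ganglionic-type (α3-containing) receptor function assessed as 86Rb+ flux in human neuroblastoma IMR-32 cells; EC50 reported as mean ± SEM, n = 3–5.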"}, "IMR-32 [3]": {"system": "IMR-32", "test": "The maximal efficacy relative to 100 uM nicotine", "format": "functional, Homo sapiens"}, "[4]": {"molecular_target": "Neuronal acetylcholine receptor subunit alpha-7 (Homo sapiens, UniProt P36544)", "sequence (P36544 whole entry)": "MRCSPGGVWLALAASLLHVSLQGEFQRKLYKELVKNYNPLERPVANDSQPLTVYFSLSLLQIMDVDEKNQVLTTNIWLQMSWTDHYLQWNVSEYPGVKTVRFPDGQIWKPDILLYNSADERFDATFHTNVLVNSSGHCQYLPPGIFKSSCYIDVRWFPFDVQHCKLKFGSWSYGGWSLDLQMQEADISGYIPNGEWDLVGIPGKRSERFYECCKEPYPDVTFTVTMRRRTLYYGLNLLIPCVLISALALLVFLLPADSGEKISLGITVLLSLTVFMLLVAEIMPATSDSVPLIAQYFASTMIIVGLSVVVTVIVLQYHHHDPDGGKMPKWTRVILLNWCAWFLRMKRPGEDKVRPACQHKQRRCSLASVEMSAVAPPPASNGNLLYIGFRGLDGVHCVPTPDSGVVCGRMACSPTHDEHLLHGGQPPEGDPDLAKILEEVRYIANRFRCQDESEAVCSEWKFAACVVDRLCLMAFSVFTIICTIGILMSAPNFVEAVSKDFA", "test": "Bindind affinity value obtained by measuring the displacement of radioligand [125I]alpha-bungarotoxin from K-28 cells stably express human Nicotinic acetylcholine receptor alpha7", "format": "cell-based"}, "[5]": {"test": "Half-life was measured in (in vitro) dog liver slice experiments", "format": "ADME, Canis lupus familiaris", "details": "dog liver slices", "outline": "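Compounds at a final 12 μg/mL were incubated with dog liver slices at 37 °C for times up to 24 h. Medium was removed and frozen, then parent compound was quantified by HPLC. Half-life and % remaining at 24 h were reported.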"}, "[6]": {"test": "Oral bioavailability in dog", "format": "ADME, organism-based, Canis lupus familiaris", "details": "in vivo", "outline": "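Fasted beagle dogs (n = 3–6) received 500 nmol/kg by oral gavage or slow iv bolus. Jugular plasma was sampled over 8 h, and parent drug was measured by reverse-phase HPLC. Bioavailability is reported as mean ± SEM.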"}, "Mus musculus [7]": {"system": "Mus musculus", "test": "Minimum dose of the drug (intraperitoneal) required for elicited a statistically significant response in hypothermia assay", "format": "functional", "outline": "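Body temperature was taken by rectal probe inserted 3 cm, about 20 min after ip injection. The same mice had just completed a 15-min open-field activity session.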"}, "Mus musculus [8]": {"system": "Mus musculus", "test": "Minimum dose of the drug (intraperitoneal) required for elicited a statistically significant response in seizure assay", "format": "functional"}, "Mus musculus [9]": {"system": "Mus musculus", "test": "Minimum dose of the drug (intraperitoneal) required that elicited a statistically significant response in mouse inhibitory avoidance assay", "format": "functional", "outline": "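Mice were dosed ip 15 min before training in a dark-light chamber, where entering the dark side was paired with a mild foot shock. The index of memory was latency to enter the dark chamber in a later test session.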"}, "Mus musculus [10]": {"system": "Mus musculus", "test": "Minimum dose of the drug (intraperitoneal) required elicited a statistically significant response in locomotor activity assay; No significant effect at (0.0062-6.2) dose range", "format": "functional, organism-based"}, "[11]": {"molecular_target": "Neuronal acetylcholine receptor", "test": "Binding affinity value obtained by measuring the displacement of radioligand [3H](-)-cytisine from whole rat brain Nicotinic acetylcholine receptor"}, "[12]": {"molecular_target": "Neuronal acetylcholine receptor", "test": "Binding affinity value obtained by measuring the displacement of radioligand [3H](-)-cytisine from a preparation of whole rat brain"}}, "note": "Active and inactive are the calls of the source. The rule behind the calls is not given here."}
{"smiles": "Cc1ncccc1OC[C@H]1CCCN1", "values": [{"measurement": "half-life", "setting": "[1]", "result": 1.4, "unit": "h"}, {"measurement": "EC50", "setting": "IMR-32 [2]", "result": 50, "unit": "µM"}, {"measurement": "Max", "setting": "IMR-32 [3]", "result": 11, "unit": "%"}, {"measurement": "Ki", "setting": "[4]", "result": "> 10", "unit": "µM"}, {"measurement": "half-life", "setting": "[5]", "result": "> 24", "unit": "h"}, {"measurement": "bioavailability", "setting": "[6]", "result": 66, "unit": "%"}]}
{"smiles": "Cc1ncccc1OC[C@@H]1CCCN1C", "values": [{"measurement": "half-life", "setting": "[1]", "result": 0.31, "unit": "h"}, {"measurement": "EC50", "setting": "IMR-32 [2]", "result": 25, "unit": "µM"}, {"measurement": "Max", "setting": "IMR-32 [3]", "result": 29, "unit": "%"}, {"measurement": "Ki", "setting": "[4]", "result": "> 10", "unit": "µM"}, {"measurement": "half-life", "setting": "[5]", "result": 9, "unit": "h"}, {"measurement": "bioavailability", "setting": "[6]", "result": 5.8, "unit": "%"}]}
{"smiles": "Cc1cc([C@@H]2CCCN2C)on1", "note": "[ABT-418]", "values": [{"measurement": "half-life", "setting": "[1]", "result": 0.21, "unit": "h"}, {"measurement": "EC50", "setting": "IMR-32 [2]", "result": 64, "unit": "µM"}, {"measurement": "Max", "setting": "IMR-32 [3]", "result": 85, "unit": "%"}, {"measurement": "EDmin", "setting": "Mus musculus [7]", "result": 19, "unit": "µM/kg"}, {"measurement": "EDmin", "setting": "Mus musculus [8]", "result": 62, "unit": "µM/kg"}, {"measurement": "EDmin", "setting": "Mus musculus [9]", "result": 0.062, "unit": "µM/kg"}, {"measurement": "Ki", "setting": "[4]", "result": 4.05, "unit": "µM"}, {"measurement": "half-life", "setting": "[5]", "result": 3, "unit": "h"}, {"measurement": "bioavailability", "setting": "[6]", "result": 1.2, "unit": "%"}]}
{"smiles": "Cc1ncccc1OC[C@@H]1CCCN1", "note": "[POZANICLINE]", "values": [{"measurement": "half-life", "setting": "[1]", "result": 1.6, "unit": "h"}, {"measurement": "EC50", "setting": "IMR-32 [2]", "result": 150, "unit": "µM"}, {"measurement": "Max", "setting": "IMR-32 [3]", "result": 8, "unit": "%"}, {"measurement": "EDmin", "setting": "Mus musculus [7]", "result": ">62", "unit": "µM/kg"}, {"measurement": "EDmin", "setting": "Mus musculus [8]", "result": 774, "unit": "µM/kg"}, {"measurement": "EDmin", "setting": "Mus musculus [9]", "result": 0.62, "unit": "µM/kg"}, {"measurement": "Ki", "setting": "[4]", "result": "> 10", "unit": "µM"}, {"measurement": "half-life", "setting": "[5]", "result": "> 24", "unit": "h"}, {"measurement": "EDmin", "setting": "Mus musculus [10]", "result": "inactive"}, {"measurement": "bioavailability", "setting": "[6]", "result": 61.5, "unit": "%"}]}
{"smiles": "Cc1ncccc1OC[C@H]1CCCN1C", "values": [{"measurement": "half-life", "setting": "[1]", "result": 0.61, "unit": "h"}, {"measurement": "Ki", "setting": "[11]", "result": 3, "unit": "µM"}, {"measurement": "Ki", "setting": "[4]", "result": "> 10", "unit": "µM"}, {"measurement": "half-life", "setting": "[5]", "result": 8.5, "unit": "h"}, {"measurement": "bioavailability", "setting": "[6]", "result": 4.9, "unit": "%"}]}
{"smiles": "CN1CCC[C@H]1c1cccnc1", "note": "[NICOTINE]", "values": [{"measurement": "Max", "setting": "IMR-32 [3]", "result": 100, "unit": "%"}, {"measurement": "EDmin", "setting": "Mus musculus [7]", "result": 6.2, "unit": "µM/kg"}, {"measurement": "EDmin", "setting": "Mus musculus [8]", "result": 41, "unit": "µM/kg"}, {"measurement": "EDmin", "setting": "Mus musculus [9]", "result": 0.62, "unit": "µM/kg"}]}
{"smiles": "CN1CCC[C@H]1COc1cccnc1", "values": [{"measurement": "EC50", "setting": "IMR-32 [2]", "result": 63, "unit": "µM"}, {"measurement": "Max", "setting": "IMR-32 [3]", "result": 100, "unit": "%"}, {"measurement": "Ki", "setting": "[4]", "result": 1.53, "unit": "µM"}, {"measurement": "Ki", "setting": "[12]", "result": 0.00028, "unit": "µM"}]}
